This is a sample that favours compounds with a hit; in the whole collection about 1.8% have one here.
mABHD4 FP: ABHD4 inhibitors, primary screen, biochemical, fluorescence polarization, mouse | (Lyso)-N-acylphosphatidylethanolamine lipase (Mus musculus), Q8VD66 | purified mABHD4, FP-Rh probe fluorescence polarization | inhibition, % at 8.92 µM | 370,000 tested, 0.54% active | AID 720543, 2013;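 active = inhibition exceeding the mean over every tested compound plus 3 SD, cut at about 30% in these data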
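Material: mouse ABHD4 enzyme, wild type; Benchmarks: S159A mutant high control, sample median low control; Buffer or medium: HEPES pH 7.0, NaCl, Pluronic buffer; Signal: fluorescence polarization; Read-out: percent inhibition of probe binding, normalized to plate controls; Timing: pre-incubation 45 min, probe exposure 60 min, at 25 °C; Dosing: 8.92 µM, single dose.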
SIAE primary: human SIAE inhibitors, primary screen, biochemical, fluorescence polarization, FP-Rh probe, 1536-well HTS; SIAE FP-Rh probe binding; inhibition, % at 9.66 µM; 370,000 tested, 0.69% active;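 active = inhibition above a cutoff: mean of compounds within the control limits plus 3 SD of those, cut at about 17% in these data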
TCR CD3 inh: inhibitors of human TCR-CD3 interaction, primary screen, biochemical, fluorescence, TAMRA-labeled TCR probe | T-cell receptor (TCR) | inhibition, % at 9.4 µM | 360,000 tested, 0.37% active; in the data active = inhibition above about 19%;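 also: recombinant mutant TCR 2C K166C tagged with TAMRA read by polarization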
HTRA1 inh: HTRA1 serine protease inhibitors, primary screen, biochemical, fluorescence polarization, HTS; Q92743; recombinant HTRA1, FP-rhodamine activity-based probe; inhibition, % at 5.96 µM; 340,000 tested, 0.5% active; AID 504803, 2011; in the data active = inhibition above about 36%
Target sequence (Q92743 whole entry, looked up): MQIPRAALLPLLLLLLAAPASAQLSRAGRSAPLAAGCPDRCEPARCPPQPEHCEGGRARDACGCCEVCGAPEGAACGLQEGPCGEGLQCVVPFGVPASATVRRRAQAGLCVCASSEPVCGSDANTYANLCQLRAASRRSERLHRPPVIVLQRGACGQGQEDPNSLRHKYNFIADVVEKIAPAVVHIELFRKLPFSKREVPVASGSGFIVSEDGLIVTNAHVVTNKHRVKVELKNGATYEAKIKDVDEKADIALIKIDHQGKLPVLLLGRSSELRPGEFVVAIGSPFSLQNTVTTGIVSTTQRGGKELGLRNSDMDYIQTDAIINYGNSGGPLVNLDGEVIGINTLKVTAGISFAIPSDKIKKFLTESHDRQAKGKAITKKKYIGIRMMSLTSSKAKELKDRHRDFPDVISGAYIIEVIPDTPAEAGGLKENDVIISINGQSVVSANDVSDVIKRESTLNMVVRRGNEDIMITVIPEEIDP
ARNT-TACC3 inh: disruptors of ARNT/TACC3 protein interaction, primary screen, biochemical, AlphaScreen, single concentration | Transforming acidic coiled-coil-containing protein 3 (Homo sapiens), Q9Y6A5 | AlphaScreen His-ARNT PAS-B/GST-TACC3 binding, luminescence; TACC3 fragment carries E629A point mutation | inhibition, % at 9.99 µM | 390,000 tested, 0.66% active | AID 623870, 2012;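 active = mean inhibition of replicates at least 50% and at least half of replicates each reaching 50%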
SIAE confirm: human SIAE inhibitors, retest, confirmation, biochemical, fluorescence polarization, FP-Rh probe, triplicate; shares compounds with SIAE primary; SIAE FP-Rh activity-based probe; inhibition, % at 9.66 µM; 2,300 tested, 13% active; AID 1117263, 2014;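 active = mean inhibition of the replicates above the hit cutoff set in the primary screen, cut at about 17% in these data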;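 also: inhibitors lower polarization as more probe stays unbound to SIAE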
Large screens that a line does not name were inactive (follow-up assays come after a bar, where shown).

C[C@H](O)C#Cc1cnc2c(c1)C(=O)N([C@H](C)CO)C[C@@H](C)[C@H](CN(C)C(=O)c1ccncc1)O2	none (no result: mABHD4 FP, SIAE primary, TCR CD3 inh, HTRA1 inh)
CC(C)(C)c1ccc(OCCNC(=S)Nc2ccccc2)cc1	SIAE primary 17 | SIAE confirm inactive
CC(=O)Nc1nc(C)c(-c2csc(Nc3cccc(C(C)=O)c3)n2)s1	SIAE primary 42 | SIAE confirm 65
O=C1[C@@H](CCc2ccccc2)[C@@H]2c3ccccc3C=NN2[C@@H]2c3ccccc3C=NN12	SIAE primary 18 (no result: TCR CD3 inh, HTRA1 inh, ARNT-TACC3 inh) | SIAE confirm inactive
Cc1ccn2cc(-c3ccc(Br)cc3)nc2c1	SIAE primary 17 | SIAE confirm inactive
CO[C@H]1CN(C)C(=O)c2cc(NC(=O)Nc3ccc(C(F)(F)F)cc3)ccc2OC[C@@H](C)NC[C@H]1C	none (no result: mABHD4 FP, SIAE primary, TCR CD3 inh, HTRA1 inh)
CCC(=O)N1CC[C@H]2[C@@H]1c1cc(-c3cccc(F)c3)ccc1N(C)[C@H]2CO	none (no result: mABHD4 FP, SIAE primary, TCR CD3 inh, HTRA1 inh)
O=C(Nc1nc2ccccc2s1)c1cc(-c2ccco2)nc2ccccc12	none
C[C@H]1CN([C@@H](C)CO)C(=O)c2cccc(NC(=O)NC3CCCCC3)c2O[C@H]1CN(C)Cc1ccc2c(c1)OCO2	none (no result: mABHD4 FP, SIAE primary, TCR CD3 inh, HTRA1 inh)
CC(=O)N1C[C@@H]2[C@H](c3ccccc31)[C@H](CO)N2C(=O)CC1CC1	none (no result: mABHD4 FP, SIAE primary, TCR CD3 inh, HTRA1 inh)
CCC(c1nc2ccccc2[nH]1)n1c(C)nc2ccccc21 (configuration not stated)	none (no result: HTRA1 inh, ARNT-TACC3 inh)
O=C(CN1CCOCC1)N[C@@H]1CC[C@@H](CCNC(=O)Nc2cc(F)ccc2F)O[C@H]1CO	none (no result: mABHD4 FP, SIAE primary, TCR CD3 inh, HTRA1 inh)
COc1ccc(-c2nc(NC(=O)c3[nH]c(C)c(C(C)=O)c3C)sc2C)cc1	SIAE primary 27 | SIAE confirm inactive
CCCC(=O)NC(c1cccc([N+](=O)[O-])c1)c1ccc2cccnc2c1O (configuration not stated)	none (no result: ARNT-TACC3 inh)
C[C@@H]1CN([C@H](C)CO)S(=O)(=O)c2ccc(-c3cccc(F)c3)cc2O[C@@H]1CN(C)S(C)(=O)=O	none (no result: mABHD4 FP, SIAE primary, TCR CD3 inh, HTRA1 inh)
O=C(c1ccccc1Oc1ccccc1)N1CCC(Oc2cccnc2)CC1	SIAE primary 20 (no result: TCR CD3 inh, HTRA1 inh, ARNT-TACC3 inh) | SIAE confirm inactive
CN(C)c1ccc(NC(=O)C2C3C=CC(C3)C2C(=O)O)cc1 (configuration not stated)	mABHD4 FP 35, SIAE primary 23, TCR CD3 inh 33 | SIAE confirm inactive
O=C(Nc1ccccc1)Nc1csc2ccccc12	SIAE primary 18 (no result: HTRA1 inh, ARNT-TACC3 inh) | SIAE confirm inactive
Cc1ccc(CN(C)C(=O)c2ccc(S(=O)(=O)N3CCCCCC3)cc2)o1	SIAE primary 17 | SIAE confirm inactive
Cc1ccc(-c2cc(C(=O)NCc3cccnc3)no2)cc1	none
CCCNS(=O)(=O)c1cccc(C(=O)NNC(=O)c2cc(C)oc2C)c1	SIAE primary 17 | SIAE confirm inactive
COc1ccc(N2CC(C(=O)N3CCOCC3)CC2=O)cc1 (configuration not stated)	none
CN(C)c1ccc(/C=[N+](\[O-])C2N(c3ccccc3)C(=S)SC2(C)C)cc1 (configuration not stated)	SIAE primary 26 (no result: ARNT-TACC3 inh) | SIAE confirm inactive
O=C(Nc1ccc(N2CCOCC2)cc1)c1ccc2nc(-c3ccco3)c(-c3ccco3)nc2c1	none
CC1(C)CC(=O)c2cc(N=C/C(C(=O)c3ccccc3)=C(\O)c3ccccc3)c(=O)oc2C1	SIAE primary 17 | SIAE confirm inactive
C[C@H]1CN([C@@H](C)CO)C(=O)c2cc(C#CCN(C)C)cnc2O[C@@H]1CN(C)S(=O)(=O)c1cn(C)cn1	none (no result: mABHD4 FP, SIAE primary, TCR CD3 inh, HTRA1 inh)
O=C(COC(=O)c1ccccc1O)Nc1ccc(N2CCOCC2)cc1	SIAE primary 17 (no result: ARNT-TACC3 inh) | SIAE confirm inactive
COc1cc(C(=O)Oc2c(OC)cc(C(=S)N3CCOCC3)cc2OC)cc(OC)c1OC	none
COc1ccc(OC)c([N+](=O)[O-])c1C(N)=O	SIAE primary 33 | SIAE confirm inactive
CN(C)c1cccc2c(S(=O)(=O)NC(=O)[C@H]3O[C@@H](n4cnc5c(N)ncnc54)[C@H](O)[C@@H]3O)cccc12	SIAE primary 56 (no result: HTRA1 inh, ARNT-TACC3 inh) | SIAE confirm 53
COC(=O)c1cccc(NC(=O)Nc2ccc(Cl)cc2)c1	SIAE primary 19 (no result: HTRA1 inh) | SIAE confirm inactive
Nc1ccc2nc(-c3ccc(Cl)cc3)[nH]c2c1	SIAE primary 54 | SIAE confirm inactive
O=C(Nc1ccccc1)Nc1nnc([C@@H]2C[C@H](O)[C@@H](CO)O2)s1	SIAE primary 47 (no result: HTRA1 inh, ARNT-TACC3 inh) | SIAE confirm inactive
Nc1c(C(=O)Nc2ccccc2)sc2nc(-c3ccco3)ccc12	SIAE primary 30 | SIAE confirm inactive
CCN(CC)C1=NC=CC(c2ccccc2)=CC1C (configuration not stated)	SIAE primary 28 | SIAE confirm inactive
CCOC(=O)/C=C(\C)Sc1cc(O)c2ccccc2c1O	mABHD4 FP 34, SIAE primary 18, ARNT-TACC3 inh 77 | SIAE confirm inactive
CCCNC(=O)N1C[C@H](O)COC[C@H]2O[C@H](CC(=O)N[C@@H]3CCN(Cc4ccccc4)C3)CC[C@@H]21	none (no result: mABHD4 FP, SIAE primary, TCR CD3 inh, HTRA1 inh)
CN1C(=O)c2cc(NC(=O)c3cc(F)cc(F)c3)ccc2OC[C@@H]2O[C@@H](CC(=O)O)CC[C@@H]21	none (no result: mABHD4 FP, SIAE primary, TCR CD3 inh, HTRA1 inh)
CNC[C@@H]1OCCCC[C@@H](C)Oc2ccc(NS(=O)(=O)c3ccccc3)cc2C(=O)N([C@H](C)CO)C[C@H]1C	none (no result: mABHD4 FP, SIAE primary, TCR CD3 inh, HTRA1 inh)
CCOc1ccc(C(=O)N/N=C/c2ccccc2[N+](=O)[O-])cc1	none
CC(C)NC(=O)Nc1ccc2c(c1)C(=O)N(C)[C@H]1CC[C@H](CC(=O)Nc3ccccc3)O[C@@H]1CO2	none (no result: mABHD4 FP, SIAE primary, TCR CD3 inh, HTRA1 inh)
CC(C)CC#Cc1cnc2c(c1)C(=O)N([C@@H](C)CO)C[C@@H](C)[C@H](CN(C)Cc1ccccc1C(=O)O)O2	none (no result: mABHD4 FP, SIAE primary, TCR CD3 inh, HTRA1 inh)
Nc1ncnc2c1ncn2[C@@H]1O[C@H](C(=O)N[C@@H](CCc2ccccc2)C(=O)N2CCN(CC(=O)N3CCCC3)CC2)[C@@H](O)[C@H]1O	SIAE primary 29 (no result: HTRA1 inh, ARNT-TACC3 inh) | SIAE confirm 121
Nc1ncnc2c1ncn2[C@@H]1O[C@H](C(=O)N[C@@H](CO)Cc2ccccc2)[C@@H](O)[C@H]1O	SIAE primary 25 (no result: HTRA1 inh, ARNT-TACC3 inh) | SIAE confirm 25
COc1ccc(NC(=S)Nc2nc(CC(=O)Nc3ccccc3OC)cs2)cc1	SIAE primary 21 | SIAE confirm inactive
COc1ccccc1-c1ccc2n(c1=O)C[C@H]1[C@H](CO)[C@@H](C(=O)N[C@H](C)c3ccccc3)[C@@H]2N1C	none (no result: mABHD4 FP, SIAE primary, TCR CD3 inh, HTRA1 inh)
CCOC(=O)C(C)N1CC(=O)N(c2ccccc2)C1=O (configuration not stated)	SIAE primary 18 | SIAE confirm inactive
Cc1c(N=Cc2cccnc2)c(=O)n(-c2ccccc2)n1C	SIAE primary 21 | SIAE confirm inactive

Bioassay records: PubChem BioAssay, several laboratories
